Reference: ChEMBL document CHEMBL3596191, “Inhibition studies of bacterial, fungal and protozoan β-class carbonic anhydrases with Schiff bases incorporating sulfonamide moieties” (Bioorg Med Chem, 2015)

Columns and labels:
[1] = Inhibition of Cryptococcus neoformans beta-carbonic anhydrase incubated for 15 mins prior to testing by stopped-flow CO2 hydration assay
In short: (§1)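 CO2 was 1.7–17 mM. Initial rates were taken from at least six traces of the first 5–10% of reaction over 10–100 s, with uncatalysed rates subtracted. Inhibitor dilutions were in water down to 0.01 nM, preincubated with enzyme 15 min at room temperature.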

[2] = Selectivity ratio of Ki for human alpha-carbonic anhydrase 2 to Ki for Brucella suis beta-carbonic anhydrase 1
[3] = Inhibition of Leishmania donovani chagasi beta-carbonic anhydrase incubated for 15 mins prior to testing by stopped-flow CO2 hydration assay; in short: as §1
[4] = Selectivity ratio of Ki for human alpha-carbonic anhydrase 1 to Ki for Brucella suis beta-carbonic anhydrase 2
[5] = test system: Brucella suis; test: Potency index, ratio of dichlorphenamide Ki to compound Ki for Brucella suis beta-carbonic anhydrase 1
[6] = Selectivity ratio of Ki for human alpha-carbonic anhydrase 2 to Ki for Cryptococcus neoformans beta-carbonic anhydrase
In short: (§2)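 Ki ratio, human CA isoform Ki divided by pathogen β-CA Ki, used as an index of selectivity for the pathogen enzyme over the human enzyme.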

[7] = Selectivity ratio of Ki for human alpha-carbonic anhydrase 1 to Ki for Brucella suis beta-carbonic anhydrase 1
[8] = Inhibition of Brucella suis beta-carbonic anhydrase 1 incubated for 15 mins prior to testing by stopped-flow CO2 hydration assay
In short: (§3)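 Stopped-flow CO2 hydration; 0.2 mM phenol red read at 557 nm in 10 mM Hepes pH 7.4, 10 mM Tris-HCl, 0.1 M NaSO4; CO2 1.7–17 mM. Inhibitor (10 mM water stock, diluted down to 0.01 nM) preincubated with enzyme 15 min at room temperature. Initial rates from at least six traces of the first 5–10% of reaction, over 10–100 s, with uncatalysed rates subtracted.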

[9] = test system: Brucella suis; test: Potency index, ratio of acetazolamide Ki to compound Ki for Brucella suis beta-carbonic anhydrase 2
[10] = Selectivity ratio of Ki for human alpha-carbonic anhydrase 2 to Ki for Brucella suis beta-carbonic anhydrase 2
[11] = test system: Brucella suis; test: Potency index, ratio of acetazolamide Ki to compound Ki for Brucella suis beta-carbonic anhydrase 1
[12] = test system: Brucella suis; test: Potency index, ratio of benzolamide Ki to compound Ki for Brucella suis beta-carbonic anhydrase 2
[13] = Inhibition of Brucella suis beta-carbonic anhydrase 2 incubated for 15 mins prior to testing by stopped-flow CO2 hydration assay; in short: as §3
[14] = Selectivity ratio of Ki for human alpha-carbonic anhydrase 1 to Ki for Leishmania donovani chagasi beta-carbonic anhydrase; in short: as §2
[15] = test system: Brucella suis; test: Potency index, ratio of benzolamide Ki to compound Ki for Brucella suis beta-carbonic anhydrase 1
[16] = test system: Brucella suis; test: Potency index, ratio of dichlorphenamide Ki to compound Ki for Brucella suis beta-carbonic anhydrase 2
[17] = Selectivity ratio of Ki for human alpha-carbonic anhydrase 2 to Ki for Leishmania donovani chagasi beta-carbonic anhydrase; in short: as §2
[18] = Selectivity ratio of Ki for human alpha-carbonic anhydrase 1 to Ki for Cryptococcus neoformans beta-carbonic anhydrase; in short: as §2

| SMILES | Ki [1] | Ratio Ki [2] | Ki [3] | Ratio Ki [4] | Ratio Ki [5] | Ratio Ki [6] | Ratio Ki [7] | Ki [8] | Ratio Ki [9] | Ratio Ki [10] | Ratio Ki [11] | Ratio Ki [12] | Ki [13] | Ratio Ki [14] | Ratio Ki [15] | Ratio Ki [16] | Ratio Ki [17] | Ratio Ki [18] |
| --- | --- | --- | --- | --- | --- | --- | --- | --- | --- | --- | --- | --- | --- | --- | --- | --- | --- | --- |
| NS(=O)(=O)c1ccc(/N=C/c2ccccc2)c(F)c1 | 0.56 nM | 61.5 | > 2500 nM | 216 | 2 | 1270 | 43.2 | 11.5 nM | 100 | 307 | 2 | 100 | 2.31 nM | < 0.2 | 2 | 100 | 0.3 | 891 |
| NS(=O)(=O)c1ccc(/N=C/c2csc3ccccc23)cc1 | 16.7 nM | 0.6 | 1420 nM | 14.8 | – | 39.8 | 3 | 1030 nM | – | 3.2 | – | – | 207 nM | 2.1 | – | – | 0.5 | 183 |
| CSc1ccc(/C=N/CCc2ccc(S(N)(=O)=O)cc2)cc1 | 21.8 nM | 8.9 | 216 nM | 102 | – | 32.5 | 37 | 79.4 nM | 10 | 24.7 | – | 10 | 28.7 nM | 13.6 | – | 10 | 3.3 | 135 |
| NS(=O)(=O)c1ccc(/N=C/c2ccc(Br)cc2O)cc1 | 16.9 nM | 1.1 | > 2500 nM | 183 | – | 41.9 | 6.9 | 625 nM | 10 | 29.9 | – | 10 | 23.7 nM | < 1.7 | – | 10 | < 0.3 | 256 |
| NS(=O)(=O)c1ccc(CC/N=C/c2ccc(S(=O)(=O)O)o2)cc1 | 12.1 nM | 0.7 | 1430 nM | 111 | – | 38.5 | 4.2 | 682 nM | 10 | 18.1 | – | 10 | 25.7 nM | 2 | – | 10 | 0.3 | 236 |
| NS(=O)(=O)c1ccc(/N=C/c2ccco2)c(F)c1 | 11.6 nM | 0.2 | 168 nM | 1.5 | – | 5.5 | 0.8 | 308 nM | 2 | 0.4 | – | – | 162 nM | 1.5 | – | – | 0.4 | 21.3 |
| NS(=O)(=O)c1ccc(CC/N=C/c2c[nH]c3ccc(Br)cc23)cc1 | 0.95 nM | 23.9 | 2030 nM | 714 | 2 | 627 | 70.2 | 24.9 nM | 100 | 243 | 2 | 100 | 2.45 nM | 0.9 | 2 | 100 | 0.3 | 1840 |
| COc1ccc(/C=N/CCc2ccc(S(N)(=O)=O)cc2)c(O)c1 | 17 nM | 6.4 | 190 nM | 201 | – | 40.9 | 40.2 | 110 nM | 10 | 31.8 | – | 10 | 21.9 nM | 23.2 | – | 10 | 3.7 | 258 |
| NS(=O)(=O)c1ccc(CC/N=C/c2ccc(-c3ccccc3)cc2)cc1 | 1.44 nM | 11.7 | 542 nM | 465 | – | 487 | 117 | 59.7 nM | 10 | 46.5 | – | 10 | 15.1 nM | 12.9 | – | 10 | 1.3 | 4860 |
| NS(=O)(=O)c1ccc(/N=C/c2ccc(-c3ccccc3)cc2)c(F)c1 | 9.5 nM | 1 | 155 nM | 9.4 | – | 52.4 | 2.9 | 523 nM | 2 | 3.1 | – | – | 161 nM | 9.7 | – | – | 3.2 | 159 |
| NS(=O)(=O)c1ccc(CC/N=C/c2ccc(Br)cc2O)cc1 | 22.3 nM | 0.9 | 1980 nM | 132 | – | 29.9 | 5.6 | 761 nM | 10 | 20.8 | – | 10 | 32 nM | 2.1 | – | 10 | 0.3 | 190 |
| NS(=O)(=O)c1ccc(CC/N=C/c2ccc(-c3ccccn3)cc2)cc1 | 19.2 nM | 0.8 | 1240 nM | 54.2 | – | 20.9 | 2.5 | 529 nM | 10 | 16.3 | – | 10 | 24.8 nM | 1.1 | – | 10 | 0.3 | 69.9 |
| NS(=O)(=O)c1ccc(CC/N=C/c2cccc(Br)c2O)cc1 | 15.7 nM | > 222 | 1270 nM | 220 | – | > 637 | 118 | 45.1 nM | 10 | > 412 | – | 10 | 24.3 nM | 4.2 | – | 10 | > 7.9 | 340 |
| NS(=O)(=O)c1ccc(/N=C/c2ccc(-c3ccccn3)cc2)cc1 | 21.7 nM | 0.7 | 1250 nM | 17.1 | – | 31.4 | 4.6 | 940 nM | – | 2.7 | – | – | 255 nM | 3.5 | – | – | 0.5 | 202 |
| NS(=O)(=O)c1ccc(CC/N=C/c2c(F)c(F)cc(F)c2F)cc1 | 2.26 nM | 22.3 | 107 nM | 1030 | 2 | 288 | 90.1 | 29.2 nM | 100 | 255 | 2 | 100 | 2.56 nM | 24.5 | 2 | 100 | 6.1 | 1160 |
| COc1cc([N+](=O)[O-])ccc1/C=N/CCc1ccc(S(N)(=O)=O)cc1 | 21.2 nM | 0.5 | 1940 nM | 1.3 | – | 7.9 | 0.7 | 330 nM | 2 | 1 | – | – | 163 nM | 0.1 | – | – | 0.09 | 10.1 |
| N#Cc1ccc(/C=N/CCc2ccc(S(N)(=O)=O)cc2)cc1 | 20.6 nM | 8.4 | 1400 nM | 662 | – | 34.6 | 25.7 | 85.2 nM | 100 | 215 | – | 100 | 3.31 nM | 1.6 | – | 100 | 0.5 | 106 |
